ABHD5-PLIN5 inh = inhibitors of human ABHD5-perilipin-5 interaction; Split G. princeps luciferase complementation, luminescence, 4 h; hit rate 0.78% among 360,000; inhibition, % at 4 µM; Q00G26+Q8WTS1;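 active = inhibition above the mean inhibition across every tested compound plus 3 SD, cut at about 22% in these data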;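 note: 0% = DMSO only wells and the 100% control is not disclosed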
PfGluPho inh = PfG6PD (Plasmodium falciparum) enzyme inhibition | PfGluPho enzyme, NADPH resazurin-diaphorase fluorescence | AID 504690 | inhibition, % at 20 µM | hit rate 0.78% among 350,000;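 active = inhibition reaching at least a set limit at 20 µM in the primary screen, cut at about 59% in these data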;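 note: 0% = DMSO wells with substrate and 100% = DMSO wells lacking glucose-6-phosphate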
HKDC1 inh = blocks human hexokinase HKDC1 activity. hit rate 0.16% among 340,000. AID 493160. recombinant HKDC1, G6PDH/diaphorase resazurin coupled fluorescence. inhibition, % at 20 µM;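 active = inhibition above about 35% when tested at 20 µM, limit read from the data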;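 note: plate controls were DMSO wells with enzyme for no effect and DMSO wells lacking enzyme for full effect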
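Material: recombinant HKDC1 hexokinase; Amount: HKDC1 at 5 µg/mL; Medium: Tris pH 8.0 buffer with MgCl2, Tween-20, BSA, BME; Schedule: 90 min reaction incubation at room temperature, dark; Technique: coupled resazurin fluorescence, excitation 525 nm, emission 613 nm.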
Exocytosis inh = lytic granule exocytosis inhibition | inhibition, % at 10 µM | hit rate 0.66% among 360,000 | TALL-104 LAMP-1 surface exposure, flow cytometry; cells stimulated with thapsigargin and PMA;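 active = inhibition above about 55%, limit read from the data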
PfGluPho conf = confirmation of Plasmodium falciparum G6PD inhibitors; shares compounds with PfGluPho inh; recombinant PfGluPho, NADPH-diaphorase-resazurin fluorescence; inhibition, % at 20 µM; hit rate 34% among 2,400;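 active = inhibition of at least 50% at 20 µM in any single replicate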;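 note: 0% = DMSO with substrate and 100% = DMSO lacking glucose-6-phosphate substrate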
Diaph ctr 10uM = inhibits diaphorase or oxidizes, flagging false PfG6PD hits; shares compounds with PfGluPho inh; diaphorase-coupled resazurin reduction, fluorescence, NADPH 10 uM; inhibition, % at 20 µM; hit rate 39% among 820; AID 504862;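 active = average inhibition reaching 50% or more with the compound at 20 µM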;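 note: resorufin red fluorescence formed as diaphorase reduces resazurin using NADPH; 0% = DMSO with enzyme and 100% = DMSO without enzyme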
Diaphorase 30uM = counter-screen for P. falciparum G6PD inhibitors: diaphorase inhibitors, oxidizers; inhibition, % at 20 µM; AID 504863; shares compounds with PfGluPho inh; Diaphorase/resazurin coupled assay, resorufin fluorescence, 30 uM NADPH; hit rate 29% among 820;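 active = inhibition averaging 50% or more, tested at 20 µM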;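 note: 0% = DMSO with enzyme and 100% = DMSO wells lacking diaphorase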
ABHD5-PLIN5 conf = ABHD5-PLIN5 interaction inhibition, confirmed. biochemical ABHD5-PLIN5 interaction, luminescence. shares compounds with ABHD5-PLIN5 inh. hit rate 67% among 2,200. inhibition, % at 4 µM. AID 651612; in the data active = inhibition above about 23%;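 note: 0% = DMSO vehicle wells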
HNF4 counter = counter-screen for ABHD5-PLIN5 inhibitors: HNF4 split-luciferase | shares compounds with ABHD5-PLIN5 inh | AID 651674 | inhibition, % at 4 µM | hit rate 77% among 2,200 | HNF4 dimerization, luminescence, biochemical;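 active = mean inhibition across replicate wells exceeding the computed hit threshold, cut at about 13% in these data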;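 note: light from luciferase halves that rejoin when HNF4 fusion proteins dimerize; 0% = DMSO only wells and the 100% control is not given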
Target sequence (P41235 whole entry, looked up, the tested form may be a part): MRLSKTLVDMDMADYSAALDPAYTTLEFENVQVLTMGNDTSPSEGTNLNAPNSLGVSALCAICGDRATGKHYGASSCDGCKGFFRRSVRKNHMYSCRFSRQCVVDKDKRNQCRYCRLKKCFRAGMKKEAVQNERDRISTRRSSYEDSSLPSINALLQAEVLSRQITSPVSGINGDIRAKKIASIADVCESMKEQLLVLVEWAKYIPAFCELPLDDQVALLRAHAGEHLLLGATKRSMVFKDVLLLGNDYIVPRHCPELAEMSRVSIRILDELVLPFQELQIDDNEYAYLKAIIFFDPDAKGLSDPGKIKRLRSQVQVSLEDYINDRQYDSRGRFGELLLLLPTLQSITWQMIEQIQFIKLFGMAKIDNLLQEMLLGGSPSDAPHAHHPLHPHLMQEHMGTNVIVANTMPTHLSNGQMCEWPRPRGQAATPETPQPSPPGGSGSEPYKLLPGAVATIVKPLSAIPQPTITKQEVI
Exocytosis CP01 = lytic granule exocytosis inhibition | shares compounds with Exocytosis inh | TALL-104 cells, LAMP-1 externalization, flow cytometry; stimulated with PMA plus thapsigargin | inhibition, % at 10 µM | hit rate 11% among 1,500; in the data active = inhibition above about 60%;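 note: 0% = stimulated vehicle wells and 100% = unstimulated wells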
Active calls of the source: *; . = not tested or not shown. Most compounds without a hit are left out; they make up all but 2.2% or so of the library.

SMILES	ABHD5-PLIN5 inh	PfGluPho inh	HKDC1 inh	Exocytosis inh	ABHD5-PLIN5 conf	HNF4 counter	others
O=C(NC(=O)N1CCC2(CC1)OCCO2)c1ccc(Cl)cc1	-1	-9	-3	1	.	.
O=C1NC(=O)C(=Cc2ccc(-c3ccc(F)cc3O)o2)C(=O)N1	25*	50	14	11	73*	86*
COc1ccccc1-n1c(O)c(/C=C2\C=Nc3ccccc32)c(=O)[nH]c1=O	29*	21	8	-20	24*	28*
Cc1cccc(NP(=O)(Oc2ccccc2)Oc2ccccc2)c1C	-1	-1	6	58*	.	.	Exocytosis CP01=-11
COc1ccc2nc3oc(C(=O)N4CCC5(CC4)OCCO5)cc3cc2c1	1	5	0	-2	.	.
CN1C(=O)C(=Cc2cn(CC#N)c3ccccc23)C(=O)N(C)C1=O	29*	24	6	-32	23*	21*
CN1C(=O)C(=Cc2cn(CC(=O)N3CCCCC3)c3ccccc23)C(=O)N(C)C1=O	18	7	3	-2	.	.
O=C(O)Cn1cc(/C=C2\C(=O)NC(=O)N(c3ccc(Cl)cc3)C2=O)c2ccccc21	36*	15	7	4	33*	32*
Cc1ccsc1/C=C1\C(=O)NC(=S)N(C)C1=O	5	37	5	7	.	.
COc1cc2c(cc1/C=C/[N+](=O)[O-])OCO2	66*	19	2	20	96*	101*
O=C1C(=O)c2ccccc2-c2ccccc21	13	117*	31	85*	.	.	PfGluPho conf=97*;Diaph ctr 10uM=88*;Diaphorase 30uM=90*
Cc1cc(C)c(C(=O)CN2CCOCC2)c(C)c1	-2	8	-8	21	.	.
CC(Cc1ccccc1)NCc1ccccc1O (centres undefined)	4	7	-1	-1	.	.
CCCCN1CCC(O)(c2ccccc2)C(C(=O)c2ccccc2)C1 (centres undefined)	1	-4	-8	0	.	.
CCOC(=O)[C@]12Cc3c(cc(OC)c(OC)c3OC)[C@H]1N(C1CCCCC1)C(=O)c1ccccc12	39*	.	.	63*	20	32*	Exocytosis CP01=6
CC1CCN(C(CC(=O)c2ccccc2)C(=O)c2ccccc2)CC1 (centres undefined)	42*	94*	1	3	64*	103*	PfGluPho conf=0
Clc1ccc(-c2nc3ccc(Cl)cn3c2CN2CCOCC2)cc1	-6	60*	-5	2	.	.	PfGluPho conf=33
O=C1NC(=O)N(c2ccccc2F)C(=O)/C1=C/c1ccc(Oc2ccc([N+](=O)[O-])cn2)cc1	24*	-4	4	-6	69*	47*
CN1C(=O)C(=Cc2ccccc2OCc2ccc(Cl)cc2)C(=O)N(C)C1=O	1	7	-5	-3	.	.
CCCCc1nc2ccccc2c(=O)n1-c1ccc(O)cc1	0	-10	-4	-4	.	.
CC1[C@H]2Cc3ccc(O)cc3[C@]1(C)CCN2C (some centres undefined)	15	10	-5	-1	.	.
CC(=O)c1ccc2c(c1)C1C(Cl)C(Sc3ccccc3[N+](=O)[O-])CC1C(c1ccccc1)N2 (centres undefined)	1	34	9	15	.	.
CN1CCCC1CCOC(C)(c1ccccc1)c1ccc(Cl)cc1 (centres undefined)	25*	-12	-4	6	33*	17*
C(#CCN1CCOCC1)COCc1ccccc1	-4	-4	-10	-4	.	.
CCCCCCCCn1sccc1=O	90*	92*	7	36	89*	107*	PfGluPho conf=78*;Diaph ctr 10uM=-9;Diaphorase 30uM=-9
SMILES	ABHD5-PLIN5 inh	PfGluPho inh	HKDC1 inh	Exocytosis inh	ABHD5-PLIN5 conf	HNF4 counter	others
COc1ccc(-c2cc(-c3ccccc3)[n+](C)c(-c3ccccc3)c2)cc1	-8	-8	-7	4	.	.
COC(=O)C1=C(c2c(C)noc2C)C[C@@H]2CC[C@H]1N2C(=O)NCCO	1	14	-6	2	.	.
CC(=O)OC1C2CCCC1C(N1CCCC1)CC2 (centres undefined)	-1	-4	-1	1	.	.
Cc1ccc(N2C(=O)NC(=O)/C(=C\C=C\c3ccco3)C2=O)cc1	25*	40	10	90*	95*	73*
CCCN1CCc2cccc3c2[C@H]1Cc1ccc(O)c(O)c1-3	2	86*	1	101*	.	.	PfGluPho conf=82*;Diaph ctr 10uM=28;Diaphorase 30uM=11;Exocytosis CP01=27
O=C1NC(=O)N(c2ccc3c(c2)OCO3)C(=O)/C1=C/c1cccs1	29*	67*	-3	22	82*	87*	PfGluPho conf=45
C=C1C(=O)OC2CC(C)C3C=CC(=O)C3(C)C(O)C12 (centres undefined)	79*	22	4	23	93*	90*
C=C1C(=O)O[C@H]2C[C@@H](C)[C@@H]3C=CC(=O)[C@@]3(C)C[C@H]12	.	9	-1	.	.	.
COc1ccccc1N1C(=O)NC(=O)/C(=C/c2ccc3c(c2)Cc2ccccc2-3)C1=O	17	12	-3	-2	.	.
Cc1ccc(N2C(=O)CC(=O)NC2=O)cc1	21	1	-7	0	.	.
CN1CCC(O)(c2cccs2)C(C(=O)c2cccs2)C1 (centres undefined)	6	9	-5	75*	.	.	Exocytosis CP01=-11
CC(C)(O)/C=C/C(=O)C(C)(O)C1C(O)CC2(C)C3CC=C4C(C=C(O)C(=O)C4(C)C)C3(C)C(=O)CC12C (centres undefined)	42*	14	5	8	68*	50*
COc1cc(C)c(CN2CCN(c3ccccc3)CC2)cc1C	1	8	-14	0	.	.
O=C1NC(=O)N(Cc2ccccc2Cl)C(=O)/C1=C/c1cccs1	-1	58	4	25	.	.
CCOC(=O)[C@]12Cc3cc(C)ccc3[C@H]1N(C1CCCCC1)C(=O)c1ccccc12	48*	.	.	60*	21	39*	Exocytosis CP01=9
CC1CCCCN1Cc1ccc(Cl)nc1 (centres undefined)	-3	7	-3	6	.	.
CCOC(=O)[C@]12Cc3ccccc3[C@H]1N(C(C)C)C(=O)c1ccccc12	5	.	.	-13	.	.
CC(C)(C)n1c(O)c(C=Nc2ccc3c(c2)CCC3)c(=O)[nH]c1=O	2	-14	5	3	.	.
